MrgX1 ag = agonists of human MrgX1 receptor, primary screen, HEK293 cells, Fluo-4 calcium flux. Mas-related G-protein coupled receptor member X1 (Homo sapiens), Q96LB2. Fluo-4 calcium fluorescence, agonist mode; stronger effect = higher value. B-score at 10 µM. 310,000 tested, 0.44% active. AID 588627, 2011;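 active = calcium response B-score plate-corrected fluorescence ratio at least 3 library SD, with starting fluorescence B-score inside 5 SD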
Target sequence (Q96LB2 whole entry, looked up): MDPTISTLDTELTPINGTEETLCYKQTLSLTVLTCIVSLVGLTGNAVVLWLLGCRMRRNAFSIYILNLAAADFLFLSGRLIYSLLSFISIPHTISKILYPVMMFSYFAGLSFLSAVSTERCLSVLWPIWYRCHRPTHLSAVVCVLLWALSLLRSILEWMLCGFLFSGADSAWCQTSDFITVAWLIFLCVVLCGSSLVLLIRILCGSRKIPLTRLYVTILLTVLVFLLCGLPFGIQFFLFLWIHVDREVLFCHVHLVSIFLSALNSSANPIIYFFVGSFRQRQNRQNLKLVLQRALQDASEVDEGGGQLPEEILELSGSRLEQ
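Material – MrgX1-expressing HEK293 cells · Input – 15,000 cells seeded per well · Dosing – compound as first of three additions · Times – overnight seeding, then 1 h dark dye loading · Measured by – kinetic Fluo-4 NW fluorescence of intracellular calcium · Read-out – B-scored fluorescence response ratio · Benchmarks – positive and negative control wells on each plate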
RGS4 block = RGS4 inhibitors, primary screen, cell-based, HEK293 M3R inducible RGS4, calcium flux. Regulator of G-protein signaling 4 (Homo sapiens), P49798. Fluo-4 calcium flux; stronger effect = higher value; triggered by carbachol at its EC20. B-score at 10 µM. 310,000 tested, 0.45% active. AID 463165, 2010;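 active = B-score, a plate-corrected calcium signal, over three deviations above library mean, with baseline fluorescence within five deviations of library mean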;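 also: RGS4 expression induced by doxycycline in cells with stable M3 receptor; B-score is computed from the integrated fluorescence ratio over baseline after carbachol; higher B-score means a larger calcium signal and so more RGS4 inhibition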
Target sequence (P49798 whole entry, looked up): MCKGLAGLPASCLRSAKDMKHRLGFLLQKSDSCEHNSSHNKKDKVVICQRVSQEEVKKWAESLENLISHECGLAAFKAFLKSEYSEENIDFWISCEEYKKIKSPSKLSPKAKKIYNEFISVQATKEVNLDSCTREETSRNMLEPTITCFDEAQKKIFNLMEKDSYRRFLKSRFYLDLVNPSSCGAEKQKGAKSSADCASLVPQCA
MrgX1 antagonist = antagonists of human MrgX1 receptor, primary screen, HEK293 cells, Fluo-4 calcium flux | Mas-related G-protein coupled receptor member X1 (Homo sapiens), Q96LB2 | BAM8-22 antagonism; stronger effect = lower value | B-score at 10 µM | 310,000 tested, 1.3% active | AID 588676, 2011;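 active = calcium-response B-score plate-corrected more than 3 library SD below zero, starting fluorescence within 5 deviations, no agonist response on first addition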;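 also: peak minus trough fluorescence over baseline after final BAM8-22 challenge near maximal dose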
RGS4 act = RGS4 potentiators or activators, primary screen, cell-based, HEK293 M3R inducible RGS4, calcium flux; carbachol calcium flux Fluo4; stronger effect = lower value; B-score at 10 µM; 310,000 tested, 0.92% active;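 active = B-score of the integrated calcium signal more than 4 SD below the library mean, with starting fluorescence not abnormally high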;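 also: negative B-score means reduced calcium response which marks RGS4 activation or potentiation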
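Assay system: Inducible-RGS4 HEK293 cells carrying M3 receptor | Schedule: Compound preincubation 20 min at room temperature before agonist | Signal: Kinetic calcium fluorescence imaging with Fluo4-AM dye, 2 µM | Read-out basis: B score from integrated fluorescence ratio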
MrgX1 PAM = positive allosteric modulators of MrgX1, primary screen, HEK293 cells, Fluo-4 calcium flux; FDSS; stronger effect = higher value; B-score at 10 µM; 310,000 tested, 0.63% active;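 active = plate-corrected calcium response at least 3 library SD above typical, normal starting fluorescence, not activating the receptor alone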;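 also: compound read alongside a low EC10 to EC30 dose of BAM8-22 agonist; peak minus trough fluorescence over baseline measured at the second addition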
* = called active by the depositor; i = inactive; . = no result shown. Only some compounds are listed: those with a hit (about 3.5% of all), similar ones and a draw of the others.

SMILES | MrgX1 ag | RGS4 block | MrgX1 antagonist | RGS4 act | MrgX1 PAM
COC(=O)C1=C(C)N=C2SCCC(=O)N2C1/C=C/c1ccccc1 (configuration not stated) | i | i | i | -7.42* | i
CCOC(=O)C1CCN(C(=O)C2CCCN2S(=O)(=O)c2ccc(Cl)cc2)CC1 (configuration not stated) | i | i | i | i | i
CCCOc1ccc(C(=O)N/N=C/c2c[nH]c3ccc(Br)cc23)cc1 | i | i | i | i | i
Cn1c(-c2c(N)n(CCc3ccccc3)c3nc4ccccc4nc23)nc2ccccc21 | 29.4* | i | i | i | i
O=C(COC(=O)Cc1c(Cl)cccc1Cl)NCCC1=CCCCC1 | i | i | i | i | i
CC(C)(CNC(=O)c1ccc(Br)o1)CNC(=O)c1ccc(Br)o1 | . | i | . | i | .
O=C(/C=C/c1ccccc1Cl)Nc1ccc(-c2nnc3n2CCCCC3)cc1 | i | i | i | -8.12* | i
O=C(CSC1=N/C(=C/c2ccco2)C(=O)N1c1ccc(OC(F)F)cc1)NC1CCS(=O)(=O)C1 (configuration not stated) | i | i | i | i | i
N/C(Cc1ccc(Cl)cc1Cl)=N\OC(=O)c1cccs1 | i | i | -7.94* | i | i
CCOC(=O)c1ccc(N2C(=O)C3CC=CCC3C2=O)cc1 (configuration not stated) | i | i | i | i | i
O=C(CCSc1ccc(Cl)cc1)N1CCN(c2ccc(O)cc2)CC1 | i | i | i | -7.16* | i
O=C(Nc1cccc(F)c1)/C(=C\c1cccnc1)NC(=O)c1cccs1 | i | i | -5.53* | i | i
CCCCC[C@H](O)/C=C/[C@H]1CCC(=O)[C@@H]1CCCCCCC(=O)N1CCCCC1CO (some centres not stated) | 48.3* | i | i | -8.47* | i
COc1ccc(C(=O)CN2C(=O)NC3(CCCCCC3)C2=O)cc1 | i | i | i | i | i
O=C(NC(=S)NCCC1=CCCCC1)c1ccccc1Br | i | i | i | -7.29* | i
COc1ccc(S(=O)(=O)N2CCCC2CNC(=O)C(=O)NCc2ccccn2)cc1 (configuration not stated) | i | i | i | i | i
CCN(CC)S(=O)(=O)c1ccc(C(=O)NCC2CCCCC2)cc1 | i | i | i | i | i
CC(C)(C)c1ccc(OCCC(=O)NNC(=O)c2ccncc2)cc1 | i | i | i | i | i
CN1CCCC(CN2c3ccccc3Sc3ccccc32)C1 (configuration not stated) | i | i | i | i | i
NC(=O)CSc1nnc(COc2ccc3ccccc3c2)o1 | i | i | i | i | i
Cc1c(CCC(=O)N2CCC(C(=O)O)CC2)c(=O)oc2cc3oc4c(c3cc12)CCCC4 | i | i | i | i | i
Cc1ccc(-c2csc(NC(=O)C3=NN(c4ccccc4)C(=O)CC3)n2)cc1 | i | i | -4.85* | i | i
C#CCOCCOCCOCCNc1nc(N2CCN(C(=O)CCCCCCCCCCNC(=O)[C@@H](CCC(=O)O)n3cc(CCCCCN)nn3)CC2)nc(N2CCN(C(=O)CCCCCCCCCCNC(=O)[C@H]([C@@H](C)CC)n3cc(CCCCCN)nn3)CC2)n1 | i | . | i | . | i
CC(=O)Nc1ccc(/C=N/N2C(=O)NC(C)(c3ccc(OC(F)F)cc3)C2=O)cc1 (configuration not stated) | 30.6* | i | i | -6.95* | i
CCOC(=O)C1CCCN(C(=O)C2CCN(S(=O)(=O)c3c(C)noc3/C=C/c3ccccc3F)CC2)C1 (configuration not stated) | i | i | i | i | i
SMILES | MrgX1 ag | RGS4 block | MrgX1 antagonist | RGS4 act | MrgX1 PAM
CCc1ccc(/C=N\NC(=O)c2ccc(Br)o2)s1 | i | i | -4.93* | i | i
O=S(=O)(Nc1cc(Cl)ccc1N1CCCCC1)c1cccs1 | i | i | -13.2* | i | i
Cc1csc(N/N=C/c2c(F)cccc2Cl)n1 | i | i | i | i | 9.76*
COc1ccc(-c2[nH]ncc2-c2cscn2)c(O)c1 | i | i | i | i | i
CCCc1ccc(OCc2ccc(C(=O)NN)o2)c(OC)c1 | i | i | -5.27* | i | i
CCOC(=O)CN(C(=O)CNC(=O)c1ccco1)C(C(=O)NC1CCCC1)c1ccccc1OCC (configuration not stated) | i | i | -5.4* | i | i
N/C(=N\OC(=O)c1cccs1)C1(c2ccc(Cl)cc2Cl)CC1 | i | i | i | i | 13.7*
CCc1c(O)nc(SCC(=O)Nc2ccc(OC)cc2)n(C2CCCCC2)c1=O | i | i | i | i | i
CCOC(=O)[C@H]1[C@H]2COc3ccc(Br)cc3[C@@H]2N2C(=O)c3ccc(Cl)cc3NC(=O)[C@@]12C | i | . | i | . | i
CCOC(=O)N1CCN(Cc2cc(=O)oc3cc4c(cc23)CCC4)CC1 | 33* | i | i | i | i
OCCC1CN(Cc2nc(-c3ccccc3)cs2)CCN1C1CCCC1 (configuration not stated) | i | i | i | -7.18* | i
CC(=O)Nc1cccc(C(=O)/C=C/c2ccc[nH]2)c1 | i | i | i | i | i
COc1ccccc1N1CCN(C2CCN(C3CCC(c4ccccc4)CC3)CC2)CC1 (configuration not stated) | i | i | i | i | 9.05*
Clc1ccc(-c2nnc(Sc3nc4ccccc4o3)c3ccccc23)cc1 | i | i | i | i | i
CC[N+]1=C(C)C(C)(C)c2cc(C)ccc21 | i | i | -4.76* | i | i
COc1ccc(CN2C(=O)[C@H]3Cc4c([nH]c5ccccc45)C(C)(C)N3C2=O)cc1 | i | i | i | i | i
N#C/C(=C/c1ccc(N2CCCCC2)cc1)c1cccc(F)c1 | i | i | i | i | i
Nc1ccc(N2C(=O)c3ccccc3C2=O)c(Cl)c1 | i | . | i | . | i
Cn1cccc1CC(=O)N/N=C/c1ccc([N+](=O)[O-])cc1 | i | i | i | i | 7.65*
CS(=O)(=O)N(CC(=O)Nc1ccc(F)c(F)c1)c1cccc([N+](=O)[O-])c1 | i | i | i | i | 8.55*
